Rin1 Abl inh: inhibitors of Rin1-Abl protein binding, primary screen, biochemical, TR-FRET; AID 588664, 2011; Tyrosine-protein kinase ABL1 (Homo sapiens) + Ras and Rab interactor 1 (Homo sapiens), …; hit rate 0.4% among 360,000; inhibition, % at 7.35 µM; in the data active = inhibition above about 5%, passing the limit was not always enough
SR-BI HDL uptake: inhibitors of SR-BI mediated HDL lipid uptake, primary screen, ldlA[mSR-BI] cells, fluorescence, single point; ldlA[mSR-BI] CHO cells, DiI-HDL uptake fluorescence, 3 h; inhibition, % at 12.5 µM; hit rate 0.96% among 320,000; AID 488896, 2010;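 active = mean replicate inhibition of at least 70% and a set share of replicates each scoring 70 or more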;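 also: 0% = median of neutral control wells and 100% = median of positive control wells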
Target sequence (Q61009 whole entry, looked up): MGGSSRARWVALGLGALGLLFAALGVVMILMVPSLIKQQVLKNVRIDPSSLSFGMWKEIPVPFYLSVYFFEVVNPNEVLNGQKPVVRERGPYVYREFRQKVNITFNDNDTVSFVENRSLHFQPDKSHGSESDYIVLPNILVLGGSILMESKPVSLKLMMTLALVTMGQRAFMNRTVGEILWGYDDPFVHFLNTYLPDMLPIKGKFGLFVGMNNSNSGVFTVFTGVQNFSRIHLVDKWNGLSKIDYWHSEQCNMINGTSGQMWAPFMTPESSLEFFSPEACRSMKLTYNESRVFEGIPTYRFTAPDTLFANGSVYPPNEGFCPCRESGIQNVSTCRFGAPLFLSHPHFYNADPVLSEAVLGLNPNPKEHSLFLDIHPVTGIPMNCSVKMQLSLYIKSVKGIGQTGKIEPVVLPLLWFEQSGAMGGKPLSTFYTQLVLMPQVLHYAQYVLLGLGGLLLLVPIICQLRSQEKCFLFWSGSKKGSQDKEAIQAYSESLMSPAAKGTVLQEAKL
GRK2 inh: compounds blocking aptamer binding on GRK2 – biochemical, human GRK2, bead flow cytometry, HTS, primary screen | Beta-adrenergic receptor kinase 1 (Homo sapiens), P25098 | FAM-aptamer displacement from GRK2 | inhibition of aptamer binding, % at 10 µM | hit rate 0.59% among 330,000 | AID 488847, 2010;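 active = inhibition of aptamer binding above 40%, roughly 3 SD of noise, on plates passing a quality check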;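 also: median bead fluorescence of bound FAM aptamer so fluorescent compounds give negative values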
SR-BI uptake up: activators of SR-BI mediated DiI-HDL uptake, primary screen, ldlA[mSR-BI] CHO cells, DiI fluorescence; 3 h; 100 = double the neutral-control signal; activation, % at 12.5 µM; hit rate 0.096% among 320,000; AID 504775, 2011;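 active = mean replicate activation of at least 60% and every replicate at or above 60%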;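 also: 0% = median plate neutral-control signal and 100% = twice that signal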
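Assay system: LDL receptor-deficient CHO ldlA cells overexpressing murine SR-BI / Medium: BSA-supplemented, HEPES-buffered Ham's F12, pH 7.4 / Probe or stimulus: DiI-labelled HDL at 10 µg/mL final / Timing: compound with DiI-HDL co-incubation, 3 h at 37 °C / Technique: bottom-read cell fluorescence after medium removal, ex 550/em 595 nm / Measure: HDL uptake via cellular fluorescence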
An asterisk follows results filed as active; i = inactive; . = not tested or not shown; ! = not confirmed by another sample. Rows were chosen to be rich in hits. Some 1.9% of all compounds tested hit in one or more screens of this group.

SMILES | Rin1 Abl inh | SR-BI HDL uptake | GRK2 inh | SR-BI uptake up
OC(c1ccccc1)C(NCc1ccccc1)c1ccccc1 (centres undefined) | -10 | . | . | .
CC[C@H](C)[C@@H](CO)NC(=O)[C@H]1O[C@@H](n2ccc(N)nc2=O)[C@H](O)[C@@H]1O | 1 | . | . | .
Cc1cccc(N2C(=O)N3[C@H](c4ccc(Br)cc4)[C@@H]4C(=O)N(C(C)(C)C)C(=O)[C@@H]4[C@]3(C)C2=O)c1 | -2 | -60 | 0 | 60*
N#Cc1ccc(-c2ccc(F)cc2)nc1SCC(=O)Nc1sc2c(c1C#N)CCC2 | 2 | 78* | 1 | -78
O=C(N/N=C/c1cccc(O)c1)c1ccc2c(c1)OCCO2 | -1 | 11 | 4 | -11
CC(c1ccc2ccccc2c1)c1ccccc1C(=O)O (centres undefined) | 1 | . | . | .
CC1=NN(C(=O)c2ccc(Br)cc2)C(O)(C(F)(F)OC(F)(F)F)C1 (centres undefined) | -2 | 78* | 0 | -78
CCC(C)c1ccccc1N1CC(C(=O)NCCc2ccc(OC)c(OC)c2)CC1=O (centres undefined) | -1 | 31 | 1 | -31
CCOc1cccc(/C=N/NC(=O)c2ccc3c(c2)OCCO3)c1O | -2 | 87* | 0 | -87
CCOC(=O)c1c(NC(=O)c2c(-c3ccccc3)noc2C)sc(C)c1-c1ccccc1 | -5 | 75* | 0 | -75
O=C1/C(=C\c2ccco2)SC(=S)N1c1ccc(O)cc1 | -1 | -12 | 10 | 12
CCCCCC(=O)NC(=S)Nc1ccc(Br)cc1C | 0 | -70 | 0 | 70*
CCOc1cc(NC(=O)c2ccccn2)c(OCC)cc1NC(=O)c1cccc(C)c1 | 7 | 71* | 1 | -71
Cc1cccc(/C=N\NC(=O)c2ccc(Cl)cc2)c1O | -3 | 141* | 0 | -141
CCc1nnc2sc(-c3ccc(NC(=O)CSc4ccc(Cl)cc4)cc3)nn12 | -3 | 77* | 0 | .
O=C(NN=Cc1c(O)ccc2ccccc12)c1ccncc1 | 4 | 97* | . | -97
COc1ccccc1C(CNC(=O)COc1cc(C)ccc1Cl)N1CCCC1 (centres undefined) | 2 | -24 | 0 | 24
O=c1oc2c(-c3ccc([N+](=O)[O-])cc3)cc(O)cc2s1 | 5 | 77* | 0 | -77
CCN(CCO)Cc1csc2cccc(Br)c12 | 1 | -5 | 1 | 5
Cc1ccc(S(=O)(=O)NC2=C(N3CCN(c4ccccc4F)CC3)C(=O)c3ccccc3C2=O)cc1 | 0 | 97*! | 0 | -68
COc1ccc(NC(=O)CSc2nnc(N)s2)cc1S(=O)(=O)N1CCCCC1 | 4 | 7 | 0 | -7
COc1ccc(CCNc2cc(C)nc3c(-c4ccccc4OC)cnn23)cc1OC | -2 | 91* | 0 | -91
COc1cccc(NC(=S)NNC(=O)CCn2cc([N+](=O)[O-])cn2)c1 | 3 | 0 | 3 | 0
NC(=O)c1c(NC(=O)C2CC=CCC2C(=O)O)sc2c1CCCCC2 (centres undefined) | 3 | -1 | 48* | 1
O=C(O)CCn1c(CO)nc2ccccc21 | -4 | -3 | 0 | 3
SMILES | Rin1 Abl inh | SR-BI HDL uptake | GRK2 inh | SR-BI uptake up
Cc1ccccc1Sc1ccc(N)cn1 | -2 | . | 2 | .
Cn1c(=O)[nH]c(=O)c2c1nc(N1CCN(c3ccccc3)CC1)n2CCSc1ncccn1 | 2 | -71 | 0 | 71*
O=C(NCC(=O)N1CCN(Cc2c(F)cccc2Cl)CC1)c1cccs1 | -2 | . | . | .
CC1NC(=O)NC1CCCCCC(=O)NCCc1ccccc1 (centres undefined) | 83* | -2 | 1 | 2
Cc1cccc2c1nc(-c1ccccc1)n1cnnc21 | 2 | i | 2 | 854*
CC(=O)N1CCc2cc(S(=O)(=O)NCC(=O)NCc3ccc(Cl)cc3)ccc21 | 1 | -6 | 0 | 6
CCOc1ccc(/C=C/C(=O)N(CC)CC(=O)Nc2ccc3c(c2)OCCO3)cc1OCC | -1 | 74* | 1 | -74
O=[N+]([O-])c1cccnc1N1CCCCC1 | -3 | 7 | 3 | -7
N#C/C(=C\C1=C(N2CCOCC2)C(=C\c2ccc(Cl)cc2)/CC1)C(=O)Nc1ccccc1F | -2 | 37 | 0 | -37
Cc1ccc(COc2ccc(/C=N/NC(=O)c3nnn(-c4nonc4N)c3COc3ccc(F)cc3)cc2)cc1 | -2 | 71* | 4 | -71
O=C1CC(c2ccccc2)Oc2cc(O)cc(O)c21 (centres undefined) | 0 | -23 | 0 | 23
O=C(N/N=C/c1ccc2nccnc2c1)c1ccncc1 | -3 | -355 | 2 | 355*
Cn1ncc(N=Cc2c(O)ccc3ccccc23)c1C(=O)Nc1cccc(Cl)c1 | -1 | 36 | 0 | -36
CC1c2ccccc2N(S(=O)(=O)c2ccccc2)C1C (centres undefined) | 1 | -5 | . | 5
Cc1ccc(S(=O)(=O)N2CCOCC2)cc1C(=O)OCC(=O)N1CCc2ccccc2C1 | 1 | 76* | . | -76
Cc1nn(-c2ccccc2)c(C)c1/C=N\N1CCN(c2ccc(Cl)cc2)CC1 | -1 | 80* | 0 | -80
CCOC(=O)N1CCc2cc(OC)c(OC)c3c2c1cc1cc(OC)c(OC)cc13 | 0 | 86* | . | -86
CNC(=O)c1c(NC(=O)c2ccc(N3C(=O)CCC3=O)cc2)sc2c1CCCC2 | -4 | 87* | 2 | -87
COc1ccc(C(C)C)cc1-c1cncc(NC(C)=O)n1 | 1 | . | . | .
COc1ccc(NC(=O)c2cc(-c3ccco3)nc3ccccc23)cc1S(=O)(=O)N1CCOCC1 | 1 | 89* | 0 | -89
CCOc1ccc(NC(=O)CN(C)C(=O)C2CC(=O)N(c3cccc(SC)c3)C2)cc1OCC (centres undefined) | 2 | 72* | . | -72
Cc1cccc(-c2cc3nc(-c4ccccc4)cc(N4CCC5(CC4)OCCO5)n3n2)c1 | -2 | 83* | 0 | -83
COc1cccc(Nc2nc(-c3ccc(O)cc3)cs2)c1 | 0 | 58 | 3 | -58
CCOC(=O)C1(C)CCCN(C(=O)c2ccccc2OC(F)(F)F)C1 (centres undefined) | -4 | . | . | .
CCOC(=O)c1cc2c(C(F)(F)F)cc(-c3ccccc3)nc2o1 | -3 | 76* | 5 | -76
O=C(Cn1nc(-c2ccccc2)ccc1=O)Nc1ccc(NC(=O)c2ccccn2)cc1 | 0 | 75* | 0 | -75
Cc1ccccc1NS(=O)(=O)c1ccc(C(=O)NNC(=O)c2ccccc2O)cc1 | 0 | 84* | 4 | -84
COc1ccc(CCNC(=O)COC(=O)CSc2ccc([N+](=O)[O-])cc2)cc1OC | 4 | 2 | 1 | -2
C=CCO/N=C(/C)c1ccc(Oc2cnccn2)cc1 | 3 | -5 | 3 | 5

Screening data: PubChem, several laboratories
